Only some compounds are listed: those with a hit (about 1.3% of all), similar ones and a draw of the others.
HKDC1 inhibitor = inhibitors of human hexokinase HKDC1; Q2TB90; recombinant HKDC1, G6PDH/diaphorase resazurin coupled fluorescence; inhibition, % at 20 µM; actives 0.16% (n = 340,000); AID 493160;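 active means inhibition above about 35% when tested at 20 µM, limit read from the data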;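 further: plate controls were DMSO wells with enzyme for no effect and DMSO wells lacking enzyme for full effect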
Target sequence (Q2TB90 whole entry, looked up): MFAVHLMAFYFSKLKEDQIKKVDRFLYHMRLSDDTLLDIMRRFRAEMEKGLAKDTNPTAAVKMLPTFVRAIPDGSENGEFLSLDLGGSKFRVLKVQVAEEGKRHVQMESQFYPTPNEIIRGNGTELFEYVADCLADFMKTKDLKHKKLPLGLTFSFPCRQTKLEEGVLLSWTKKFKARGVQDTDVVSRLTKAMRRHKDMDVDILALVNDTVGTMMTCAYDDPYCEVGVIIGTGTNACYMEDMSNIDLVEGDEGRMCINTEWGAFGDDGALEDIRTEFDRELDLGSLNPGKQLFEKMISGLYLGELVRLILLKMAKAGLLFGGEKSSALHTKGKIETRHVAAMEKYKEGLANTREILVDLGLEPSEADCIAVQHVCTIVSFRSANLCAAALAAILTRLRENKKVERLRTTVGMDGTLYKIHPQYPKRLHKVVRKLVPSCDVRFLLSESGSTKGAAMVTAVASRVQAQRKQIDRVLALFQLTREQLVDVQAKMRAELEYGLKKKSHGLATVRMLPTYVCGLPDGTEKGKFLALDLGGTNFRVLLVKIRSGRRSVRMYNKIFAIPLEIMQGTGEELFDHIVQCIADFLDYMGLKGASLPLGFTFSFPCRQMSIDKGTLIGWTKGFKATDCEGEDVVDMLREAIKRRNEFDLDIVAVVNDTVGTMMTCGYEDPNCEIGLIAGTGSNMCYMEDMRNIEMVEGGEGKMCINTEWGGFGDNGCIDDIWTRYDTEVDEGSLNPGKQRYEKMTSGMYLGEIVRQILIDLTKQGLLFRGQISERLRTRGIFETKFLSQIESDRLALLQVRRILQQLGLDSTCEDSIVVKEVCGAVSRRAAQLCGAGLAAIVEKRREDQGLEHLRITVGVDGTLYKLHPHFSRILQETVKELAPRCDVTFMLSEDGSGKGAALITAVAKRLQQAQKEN
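System: Recombinant HKDC1 hexokinase | Amount: HKDC1 at 5 µg/mL | Reagent: Glucose with 1 mM ATP | Doses: Single 20 µM dose | Incubation: Reaction time 90 min, room temperature, protected from light | Signal: Coupled resazurin fluorescence, excitation 525 nm, emission 613 nm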
Diaph inh CS = inhibits diaphorase or chemically oxidizes, flagging diaphorase assay artifacts | inhibition, % at 20 µM | actives 0.69% (n = 190,000) | diaphorase resazurin-to-resorufin fluorescence, NADH, 16 min; bacterial (C. kluyveri) enzyme, not human;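 active means primary screen inhibition at 20 µM above a set limit, cut at about 50% in these data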;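 further: plate controls were DMSO with full reaction for no effect and wells lacking NADH for full effect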
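Detection: fluorescence of resorufin formed from resazurin, Ex 544/Em 590 nm; test system: Clostridium kluyveri diaphorase enzyme; amount: 0.14 U/mL diaphorase, enzyme working solution; times: 16-min room-temperature incubation before reading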
PfG6PD inh = PfG6PD (Plasmodium falciparum) enzyme inhibition; actives 0.78% (n = 350,000); inhibition, % at 20 µM; PfGluPho enzyme, NADPH resazurin-diaphorase fluorescence;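 active means inhibition reaching at least a set limit at 20 µM in the primary screen, cut at about 59% in these data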;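 further: 0% = DMSO wells with substrate and 100% = DMSO wells lacking glucose-6-phosphate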
G6PDH counter = inhibits Leuconostoc G6PDH, flagging false hits in G6PDH-based assays; inhibition, % at 5 µM; actives 0.12% (n = 200,000); Purified L. mesenteroides G6PDH, diaphorase/resazurin coupled fluorescence, 45 min; AID 1020; in the data active means inhibition above about 50%
HKDC1 act conf = confirmation of human HKDC1 activators; recombinant HKDC1, G6PDH/diaphorase resazurin fluorescence; hits give low values; actives 14% (n = 740); inhibition, % at 20 µM; shares compounds with HKDC1 inhibitor; AID 504708;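 active means inhibition at or below a set negative limit, negative inhibition meaning the enzyme was activated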
An asterisk follows results filed as active; · = not tested or not shown.

SMILES	HKDC1 inhibitor	Diaph inh CS	PfG6PD inh	G6PDH counter	HKDC1 act conf
CCN(CC)c1ccc2c(c1)oc(=O)c1c(Cl)cc(=O)oc12	49*	16	8	-37	48
S=c1[nH]cnc2scc(-c3ccc(Br)cc3)c12	6	30	19	0	·
COc1cc2c(C#N)c(N3CCc4ccccc4C3)nc(N)c2c(N)n1	41*	61*	33	-28	-21
COc1cc(C(=O)Oc2cc(C)cc(C)c2)cc(OC)c1OC	2	20	-10	8	·
N=C1N(/N=C/c2ccccc2)C(=Nc2ccccc2)C(=S)N1c1ccccc1	-49	16	17	8	-32
CCCN(CC(=O)Nc1ccccc1OC)C(=O)c1nc2nc(C)ccn2n1	-5	·	-1	·	·
CCCc1ccc(OCC(O)CN2CCN(c3ccccn3)CC2)cc1 (configuration not stated)	0	·	2	·	·
COCCN(C(=O)COC(=O)c1cc2c(s1)CCC2)c1c(N)n(Cc2ccccc2)c(=O)[nH]c1=O	35*	·	8	·	16
O=C(O)c1ccc(NC2=C(Cl)C(=O)c3ccccc3C2=O)cc1	-131	·	-89	·	-94*
Cc1ccc(S(=O)(=O)/N=C(\c2ccccc2)N(C)S(=O)(=O)c2ccc(C)cc2)cc1	-2	18	55	-7	·
S=C(NN=C(c1ccccc1)c1ccccn1)N(Cc1ccccn1)Cc1ccccn1	-46	·	47	·	-59*
CC(NC(=O)c1ccccc1)C(=O)OCC(=O)c1c(N)n(C)c(=O)n(C)c1=O (configuration not stated)	-6	·	12	·	·
CCc1cc(-c2n[nH]c(CCC(=O)O)c2-c2nc3ccccc3n2C)c(O)cc1O	3	16	25	7	·
COc1ccc(S(=O)(=O)N2CCOC2CNC(=O)C(=O)NCc2ccccn2)cc1OC (configuration not stated)	·	·	-4	·	·
Cc1coc2c1C(=O)C(=O)c1c-2ccc2c(C)cccc12	30	·	64*	·	·
Cc1ccc(C(=O)Nc2ccc3nc(C)sc3c2)s1	-2	0	-3	4	·
Cc1cc(SCC(=O)c2ccc(O)c(O)c2)nc2ccccc12	0	50*	-26	2	·
O=C(Cn1ccc(NC(=O)OCc2ccccc2)nc1=O)NCCCn1ccnc1	-4	·	4	·	·
COc1ccccc1N1CCN(CCC(=O)Nc2cccc(Cl)c2)CC1	-8	·	8	·	·
CCCCC(=O)NC(c1ccc(N(CC)CC)cc1)c1ccc2cccnc2c1O (configuration not stated)	-46	·	-12	·	-59*
C#CCOCCOCCOCCNc1nc(N2CCN(C(=O)[C@H](CCC(=O)O)n3cc([C@@H](N)[C@H](C)CC)nn3)CC2)nc(N2CCN(C(=O)[C@H](CCCCN)n3cc([C@@H](N)CC(N)=O)nn3)CC2)n1	-4	·	3	·	·
CCCOc1ccc(/C=N/NC(=S)Nc2ccccc2[N+](=O)[O-])c(O)c1	-48	2	1	9	-48*
CC(=NNC(=S)Nc1cccc(C)c1)c1ccccn1	-38	·	44	·	-60*
CN(c1ccccc1)S(=O)(=O)c1cccc(NC(=O)c2ccc(Cl)c([N+](=O)[O-])c2)c1	-1	·	17	·	·
O=C(N/N=C/c1ccc[nH]1)c1sc2ccccc2c1Cl	-42	13	1	8	-30
SMILES	HKDC1 inhibitor	Diaph inh CS	PfG6PD inh	G6PDH counter	HKDC1 act conf
Cc1cc(NN)nc(Cc2ccccc2)n1	-1	·	4	·	·
Cc1ccsc1/C=N/NC(=O)c1nnn(-c2nonc2N)c1C	2	·	10	·	·
COc1ccccc1NC(=O)COC(=O)CCC(=O)c1cccs1	-2	·	1	·	·
CC(=O)n1cc(N(C(=O)CCl)c2ccc([N+](=O)[O-])cc2)c2ccccc21	48*	·	0	·	41
COc1c(Cl)c(=O)oc2ccc(Cl)cc12	·	·	-16	·	·
CCCCNC(=O)c1sc(=S)n2c1[nH]c(=O)c1ccccc12	38*	67*	23	4	56
CCOC(=O)C(C(=O)OCC)c1cc(Br)c2noc3c2c1C(=O)c1ccccc1-3	54*	62*	84*	56*	28
C#CCOCCOCCOCCNc1nc(N2CCN(C(=O)CCCCCCCCCCNC(=O)[C@H]([C@@H](C)CC)n3cc(CCCCN=C(N)N)nn3)CC2)nc(N2CCN(C(=O)CCCCCCCCCCNC(=O)[C@H](CO)n3cc(CCCCCN)nn3)CC2)n1	6	·	64*	·	·
CC1CCC(NC(=O)CN2CCN(S(=O)(=O)c3ccc(Br)s3)CC2)CC1 (configuration not stated)	·	·	-6	·	·
Cc1ccccc1OCC(=O)NCC(=O)N/N=C/c1cccc([N+](=O)[O-])c1	·	-4	·	4	·
COc1cc(/C=C2\SC(=Nc3ccccc3)N(CCc3c[nH]c4ccccc34)C2=O)ccc1OC(C)C(=O)O (configuration not stated)	3	18	-21	1	·
O=C1C(Cl)=C(NCc2cccnc2)C(=O)c2ccccc21	-45	·	-98	·	-45*
COc1ccc(CNC(=O)N2[C@H]3CC[C@@H]2C=C(c2ccc(F)cc2OCc2ccccc2)C3)cc1OC	·	·	7	·	·
COc1ccc2c(c1)CCc1sc(NC(=O)c3ccco3)nc1-2	19	55*	47	16	·
Cc1nc2c(c(=O)c3ccccc3n2C)c(=O)n1-c1ccccc1	51*	·	43	·	56
NC(=O)C1CCN(C2=C(NS(=O)(=O)c3ccccc3)C(=O)c3ccccc3C2=O)CC1	15	·	-4	·	·
COP(=O)(OC)c1ccc(NCc2cc(O)ccc2O)cc1	43*	·	49	·	53
Cc1ccc(-n2c3nc(=O)[nH]c(=O)c-3cc3cc([N+](=O)[O-])ccc32)cc1C	61*	91*	43	-34	65
CCOc1ccc2nc3cc(N=Nc4ccc(N)nc4N)ccc3c(N)c2c1	37*	·	58	·	-31
N#Cc1ccc(CN2CCN(C(=O)CCNS(=O)(=O)c3ccc(F)c(Cl)c3)CC2)cc1	-4	·	5	·	·
O=C(N/N=C/c1ccc(O)cc1O)c1ccc(CN2C(=O)c3cccc4cccc2c34)cc1	-41	13	38	-8	-22
COc1ccc(C2C(C#N)=C(N)SC(N)=C2C#N)cc1OC	7	24	22	-19	·
O=C(O)COc1ccc(/C=N/NC(=O)c2ccc(-c3csc(Nc4ccc(Cl)cc4)n3)cc2)cc1	76*	·	30	·	24
COc1cc(OC)c(OC)cc1CCC(C)NCCC(c1ccccc1)c1ccccc1 (configuration not stated)	81*	·	18	·	-24
O=C1NC(=S)S/C1=C\C=C\c1ccc([N+](=O)[O-])o1	38*	·	34	·	19
COc1ccccc1-c1cccc([C@@H]2C[C@H]3[C@H](CON3C)CN2C)c1	0	·	-9	·	·
O=c1nc(/C=C/c2cc([N+](=O)[O-])ccc2Cl)cc(C(F)(F)F)[nH]1	30	8	13	7	17
COc1ccc2c(c1)/C(=N/N1C(=O)c3ccccc3C1=O)C(=O)N2	·	-13	·	8	·
